In ChEMBL document CHEMBL4373689, “Ferulic Acid Esters and Withanolides: In Search of Withania somnifera GABAA Receptor Modulators” (J Nat Prod, 2019):
Calls of active or inactive are those of the source. The rule behind the calls is not given here.

What was measured:
[1] = target: T1, GABA-A receptor; anion channel (Rattus norvegicus) (UniProt O09028+P15431+P18506+P18508+P19969+P20236+P23574+P23576+P28471+P28473+P30191+P62813+P63079+P63138+Q91ZM7+Q9ES14); assay: Activation of GABAA receptor in Sprague-Dawley rat dentate gyrus hippocampal granule neurons assessed as holding current at 10 uM by whole-cell patch-clamp method; type: protein-complex assay
Procedure, shortened: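 Rat dentate gyrus granule cells. Holding current was monitored with no electrical stimulation, before and after perfusion of 10 μM compound, to test for direct GABAAR activation.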

[2] = target: T1, GABA-A receptor; anion channel (Rattus norvegicus); assay: Modulation of GABAA receptor in electrically stimulated Sprague-Dawley rat dentate gyrus hippocampal granule neurons assessed as GABA induced IPSC amplitude at 10 uM at holding potential of -65 mV by whole-cell patch-clamp method; type: protein-complex assay
Procedure, shortened: (§1)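 Rat dentate gyrus granule cells gave evoked IPSCs. Stimulus intensity was set at the start of each recording to give about 30% of maximal amplitude, and bicuculline (20 μM) suppression confirmed GABAAR mediation. IPSCs were recorded before and after perfusion of 10 μM compound, and results are given as percent change from baseline (means ± SEM, n = cells).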

[3] = target: T1, GABA-A receptor; anion channel (Rattus norvegicus); assay: Modulation of GABAA receptor in electrically stimulated Sprague-Dawley rat dentate gyrus hippocampal granule neurons assessed as maximal potentiation of GABA induced IPSC amplitude at 100 uM at holding potential of -65 mV by whole-cell patch-clamp method relative to control; type: protein-complex assay
[4] = target: T1, GABA-A receptor; anion channel (Rattus norvegicus); assay: Modulation of GABAA receptor in electrically stimulated Sprague-Dawley rat dentate gyrus hippocampal granule neurons assessed as increase in GABA induced IPSC amplitude at 10 uM at holding potential of -65 mV by whole-cell patch-clamp method relative to control; type: protein-complex assay; procedure, shortened: as §1
[5] = target: GABA-A receptor; anion channel; assay: Modulation of GABAA receptor in electrically stimulated Sprague-Dawley rat dentate gyrus hippocampal granule neurons assessed as potentiation of GABA induced IPSC amplitude at holding potential of -65 mV by whole-cell patch-clamp method; type: protein-complex assay
[6] = target: T1, GABA-A receptor; anion channel (Rattus norvegicus); assay: Modulation of GABAA receptor in electrically stimulated Sprague-Dawley rat dentate gyrus hippocampal granule neurons assessed as decrease in GABA induced IPSC amplitude at 10 uM at holding potential of -65 mV by whole-cell patch-clamp method relative to control; type: protein-complex assay; procedure, shortened: as §1
[7] = target: T1, GABA-A receptor; anion channel (Rattus norvegicus); conditions: Sprague-Dawley, 20 uM

Row | Structure (SMILES) | Activity [1] | Activity [2] | inhibition [6] | also measured
1 | COc1cc(/C=C/C(=O)OCCCCCOC(=O)/C=C/c2ccc(O)c(OC)c2)ccc1O | inactive | inactive |  | 
2 | CC1=C(CO)C(=O)O[C@@H]([C@@H](C)[C@H]2CC[C@H]3[C@@H]4C[C@H]5O[C@]56[C@@H](O)C=CC(=O)[C@]6(C)[C@H]4CC[C@]23C)C1 | inactive | inactive |  | 
3 | CCCCCCCCCCCCCCCCCCCCCOC(=O)/C=C/c1ccc(O)c(OC)c1 | inactive |  |  | Activity [3]: 74%; Activity [4]: 48.2%; EC50 [5]: 7.9 µM
4 | CC1=C(C)C(=O)O[C@@H]([C@](C)(O)[C@H]2CC[C@H]3[C@@H]4C=CC5=CC=CC(=O)[C@]5(C)[C@H]4CC[C@]23C)C1 | inactive |  | 28.6% | 
5 | CC1=C(C)C(=O)O[C@@H]([C@@](C)(O)[C@H]2CC[C@H]3[C@@H]4[C@@H]5O[C@@H]5[C@@]5(O)CC=CC(=O)[C@]5(C)[C@H]4CC[C@]23C)C1 | inactive |  | 20.8% | 
6 | CN1CCc2cc3c(cc2[C@H]1[C@@H]1OC(=O)c2c1ccc1c2OCO1)OCO3 |  |  |  | inhibition [7]: Active
7 | CC1=C(C)C(=O)O[C@@H]([C@H](C)[C@H]2CC[C@H]3[C@@H]4[C@@H]5O[C@@H]5[C@@]5(O)CC=CC(=O)[C@]5(C)[C@H]4CC[C@]23C)C1 | inactive |  |  | Activity [4]: 29.4%
8 | CCCCCCCCCCCCCCCCCCCOC(=O)/C=C/c1ccc(O)c(OC)c1 | inactive |  | 36.5% | 
9 | CCCCCCCCCCCCCCCCCCOC(=O)/C=C/c1ccc(O)c(OC)c1 | inactive |  | 35.8% | 
10 | CC1=C(CO)C(=O)O[C@@H]([C@H](C)[C@H]2CC[C@H]3[C@@H]4C=CC5=CC=CC(=O)[C@]5(C)[C@H]4CC[C@]23C)C1 | inactive | inactive |  | 
